# Assay results from different studies.
# Lines come from different studies, so protocols differ.
# Ephx2: Bifunctional epoxide hydrolase 2 (Ephx2, Mus musculus, UniProt P34914)
# AMY1A: Alpha-amylase 1A (AMY1A, Homo sapiens, UniProt P0DUB6)
# EGFR: Epidermal growth factor receptor (EGFR, Homo sapiens, UniProt P00533)
# APC: Adenomatous polyposis coli protein (APC, Homo sapiens, UniProt P25054)
Structure (SMILES),target,assay,IC50 [µM]
O=C(Nc1ccc(-c2ccnc3ccccc23)cc1)C1CCN(S(=O)(=O)c2ccccc2Cl)CC1,Ephx2,"enzyme activity, inhibitor, fluorescence",0.0286
OC[C@H]1O[C@@H](Oc2cc3c4c(c2)[C@@H]([C@@H]2c5cc(O)cc6c5[C@@H](c5cc(O)cc(O)c5[C@H]2c2ccc(O)cc2)[C@H](c2ccc(O)cc2)O6)[C@H](c2ccc(O)cc2)c2c(O)cc(O)cc2[C@H]4[C@H](c2ccc(O)cc2)O3)[C@H](O)[C@@H](O)[C@@H]1O,AMY1A,"enzyme activity, inhibitor",> 100
C=CC(=O)Nc1cc2c(Nc3ccc(OCc4ccccn4)c(Cl)c3)ncnc2cc1OCCN1CCOCC1,"Epidermal growth factor receptor (EGFR, Homo sapiens, UniProt P00533, L858R/T790M)","enzyme activity, inhibitor",0.0015
Cc1c(Cc2ccccc2)c(=O)oc2c(C)c(OCC(=O)NN=Cc3ccco3)ccc12,EGFR,"enzyme activity, inhibitor, ATP luminescence",0.559
O=C(Nc1ccc(-c2cnc3ccccc3c2)cc1)C1CCN(S(=O)(=O)c2ccccc2Cl)CC1,Ephx2,"enzyme activity, inhibitor, fluorescence",0.116
Cc1ncc(CN2CCN(Cc3ccccn3)CC2)c2cc(C(=O)c3ccc4c(c3)OCCO4)oc12,EGFR,"enzyme activity, inhibitor, ADP detection",0.0405
CC(C)C[C@H](NC(=O)[C@H](Cc1ccc2ccccc2c1)NC(=O)[C@H](CCC(=O)O)NC(=O)C1N=CN=N1)C(=O)NC1CC1c1ccccc1 (stereo partly drawn),APC,"ligand displacement, FP",81.3
Oc1ccc([C@@H]2c3c(O)cc(O)cc3[C@@H]3c4c(cc(O)cc4[C@H]2[C@@H]2c4cc(O)cc5c4[C@@H](c4cc(O)cc(O)c4[C@H]2c2ccc(O)cc2)[C@H](c2ccc(O)cc2)O5)O[C@H]3c2ccc(O)cc2)cc1,AMY1A,"enzyme activity, inhibitor",33.7
Cc1ncc(CN2CCc3ccccc3C2)c2cc(C(=O)c3ccc4c(c3)OCCO4)oc12,EGFR,"enzyme activity, inhibitor, ADP detection",0.0129
CC(C)C[C@H](NC(=O)[C@H](Cc1ccc2ccccc2c1)NC(=O)[C@H](CCC(=O)O)NC(=O)c1ccncc1)C(=O)NC1CC1c1ccccc1 (stereo partly drawn),APC,"ligand displacement, FP",72.4
Cc1ccc2c(-c3cc4c(CN5CCN(Cc6ccccn6)CC5)cnc(C)c4o3)cc(=O)oc2c1,"Epidermal growth factor receptor (EGFR, Homo sapiens, UniProt P00533, C797S/L858R/T790M)","enzyme activity, inhibitor, ADP detection",0.00577
CC(C)C[C@H](NC(=O)[C@H](Cc1ccc2ccccc2c1)NC(=O)[C@H](CCC(=O)O)NC(=O)C1CCCCC1)C(=O)NC1CC1c1ccccc1 (stereo partly drawn),APC,"ligand displacement, FP",21.9
O=C(Nc1ccc(-c2ccc3ccccc3n2)cc1)C1CCN(S(=O)(=O)c2ccccc2Cl)CC1,Ephx2,"enzyme activity, inhibitor, fluorescence",0.182
CC(C)C[C@H](NC(=O)[C@H](Cc1ccc2ccccc2c1)NC(=O)[C@H](CCC(=O)O)NC(=O)c1ccnc(Cl)n1)C(=O)NC1CC1c1ccccc1 (stereo partly drawn),APC,"ligand displacement, FP",4.27
O=C(Nc1ccc(-c2ccc3ncccc3c2)cc1)C1CCN(S(=O)(=O)c2ccccc2Cl)CC1,Ephx2,"enzyme activity, inhibitor, fluorescence",0.0877
